Measurements taken from ChEMBL document CHEMBL1130092, “Discovery of potent nonpeptide vitronectin receptor (alpha v beta 3) antagonists” (J Med Chem, 1997).
Bridge positions count the residues as written; N and C are the ends. Peptide text beside a SMILES is read from it.

Experiments:
Integrin alpha-V/beta-3 = Integrin alpha-V/beta-3 (Homo sapiens, UniProt P05106+P06756); test: Affinity for vitronectin receptor, integrin alphaV-beta3; format: protein-complex assay
How it was run: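 Competitive radioligand binding to human αVβ3, displacing [3H]SK&F 107260; Ki values are means of two to three separate experiments.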

[1] = biological target: Integrin alpha-IIb/beta-3 (Homo sapiens, UniProt P05106+P08514); test: Affinity for platelet fibrinogen receptor, integrin alpha IIb/beta3
Sequence of Integrin alpha-IIb/beta-3 (P05106 27-788 limits assumed): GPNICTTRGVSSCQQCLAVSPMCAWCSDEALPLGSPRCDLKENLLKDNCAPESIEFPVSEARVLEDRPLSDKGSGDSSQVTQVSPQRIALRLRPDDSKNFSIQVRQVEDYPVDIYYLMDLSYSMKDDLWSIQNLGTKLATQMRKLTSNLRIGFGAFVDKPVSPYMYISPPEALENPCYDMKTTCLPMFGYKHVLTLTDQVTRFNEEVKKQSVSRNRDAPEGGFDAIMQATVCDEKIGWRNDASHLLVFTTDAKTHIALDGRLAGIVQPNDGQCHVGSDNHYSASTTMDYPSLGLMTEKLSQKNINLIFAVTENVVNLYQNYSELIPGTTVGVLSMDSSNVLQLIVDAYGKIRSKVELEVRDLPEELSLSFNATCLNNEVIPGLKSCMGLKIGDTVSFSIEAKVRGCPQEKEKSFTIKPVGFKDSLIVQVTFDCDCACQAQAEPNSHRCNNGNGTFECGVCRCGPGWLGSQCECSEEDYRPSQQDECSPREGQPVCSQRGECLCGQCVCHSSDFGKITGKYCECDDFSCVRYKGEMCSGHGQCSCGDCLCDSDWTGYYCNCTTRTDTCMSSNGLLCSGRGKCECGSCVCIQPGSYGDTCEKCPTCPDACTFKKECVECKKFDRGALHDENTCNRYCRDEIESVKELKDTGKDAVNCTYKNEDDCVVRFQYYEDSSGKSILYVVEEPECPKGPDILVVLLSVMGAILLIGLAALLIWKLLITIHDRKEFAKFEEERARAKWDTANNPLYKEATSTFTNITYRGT
Sequence of Integrin alpha-IIb/beta-3 (P08514 32-887 limits assumed): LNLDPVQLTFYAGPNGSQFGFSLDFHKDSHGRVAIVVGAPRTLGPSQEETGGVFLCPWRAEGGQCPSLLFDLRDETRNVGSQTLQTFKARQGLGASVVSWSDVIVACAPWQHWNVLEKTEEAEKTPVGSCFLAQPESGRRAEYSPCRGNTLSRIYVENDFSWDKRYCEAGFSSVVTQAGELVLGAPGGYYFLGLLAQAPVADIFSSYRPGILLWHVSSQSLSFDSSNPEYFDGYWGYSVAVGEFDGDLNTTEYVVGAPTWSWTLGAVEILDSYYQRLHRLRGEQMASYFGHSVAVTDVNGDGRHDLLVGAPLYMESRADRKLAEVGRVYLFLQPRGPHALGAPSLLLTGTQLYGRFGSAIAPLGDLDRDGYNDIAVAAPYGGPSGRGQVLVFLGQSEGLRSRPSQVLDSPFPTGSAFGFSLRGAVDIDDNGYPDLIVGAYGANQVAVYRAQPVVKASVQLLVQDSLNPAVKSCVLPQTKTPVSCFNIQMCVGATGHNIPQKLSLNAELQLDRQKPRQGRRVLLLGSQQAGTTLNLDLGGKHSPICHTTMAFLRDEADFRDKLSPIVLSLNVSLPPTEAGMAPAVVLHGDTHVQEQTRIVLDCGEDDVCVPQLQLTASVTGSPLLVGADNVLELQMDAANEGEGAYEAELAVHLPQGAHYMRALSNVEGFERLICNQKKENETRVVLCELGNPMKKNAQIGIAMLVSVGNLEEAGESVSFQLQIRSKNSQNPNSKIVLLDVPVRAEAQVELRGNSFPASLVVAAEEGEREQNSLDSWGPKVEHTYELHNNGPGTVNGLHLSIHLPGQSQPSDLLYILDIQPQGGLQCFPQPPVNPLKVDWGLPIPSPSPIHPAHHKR
Sequence of Integrin alpha-IIb/beta-3 (P08514 891-1039 limits assumed): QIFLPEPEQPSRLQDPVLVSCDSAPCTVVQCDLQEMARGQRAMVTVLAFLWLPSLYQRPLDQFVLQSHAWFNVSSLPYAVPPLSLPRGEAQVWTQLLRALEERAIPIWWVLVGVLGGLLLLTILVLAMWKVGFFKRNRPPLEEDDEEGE

Sequence of Integrin alpha-V/beta-3 (P05106 27-788 limits assumed): as the sequence (P05106 27-788 limits assumed) above
Sequence of Integrin alpha-V/beta-3 (P06756 31-889 limits assumed): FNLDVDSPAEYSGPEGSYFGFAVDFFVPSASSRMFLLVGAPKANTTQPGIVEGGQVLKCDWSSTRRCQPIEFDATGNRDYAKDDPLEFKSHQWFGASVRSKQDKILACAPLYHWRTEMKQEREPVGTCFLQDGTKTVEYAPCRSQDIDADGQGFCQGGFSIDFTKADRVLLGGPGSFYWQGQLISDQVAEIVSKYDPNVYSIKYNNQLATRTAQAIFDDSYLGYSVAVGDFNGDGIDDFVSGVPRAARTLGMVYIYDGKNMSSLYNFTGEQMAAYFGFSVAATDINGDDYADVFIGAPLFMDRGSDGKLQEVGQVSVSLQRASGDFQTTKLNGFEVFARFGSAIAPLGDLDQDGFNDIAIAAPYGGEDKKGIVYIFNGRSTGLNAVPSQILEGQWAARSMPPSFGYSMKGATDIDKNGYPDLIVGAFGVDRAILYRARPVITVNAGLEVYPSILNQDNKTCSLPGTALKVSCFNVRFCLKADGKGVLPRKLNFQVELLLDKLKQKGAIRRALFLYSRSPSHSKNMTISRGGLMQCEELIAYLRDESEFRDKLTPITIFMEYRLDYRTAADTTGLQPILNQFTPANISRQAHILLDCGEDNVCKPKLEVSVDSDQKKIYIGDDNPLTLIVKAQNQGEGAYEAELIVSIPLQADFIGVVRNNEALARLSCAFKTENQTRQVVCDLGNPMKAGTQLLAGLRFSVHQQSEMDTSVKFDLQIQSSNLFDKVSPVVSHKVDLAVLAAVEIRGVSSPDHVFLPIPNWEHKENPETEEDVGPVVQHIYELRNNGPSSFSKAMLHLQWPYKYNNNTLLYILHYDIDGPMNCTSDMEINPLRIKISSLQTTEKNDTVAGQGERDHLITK
Sequence of Integrin alpha-V/beta-3 (P06756 891-1048 limits assumed): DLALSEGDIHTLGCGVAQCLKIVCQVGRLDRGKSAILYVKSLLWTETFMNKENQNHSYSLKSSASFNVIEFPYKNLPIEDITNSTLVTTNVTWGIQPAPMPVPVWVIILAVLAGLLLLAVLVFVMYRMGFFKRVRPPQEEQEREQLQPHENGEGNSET

Row | SMILES | Ki (Integrin alpha-V/beta-3) [nM] | Ki [1] [nM]
1 | N=C(N)c1ccc(NC(=O)c2ccc3c(c2)CN(CCc2ccccc2)C(=O)C(CC(=O)O)N3)cc1 (stereo not given) | 56000 | 
2 | CN1Cc2cc(C(=O)NCCc3nc4ccccc4[nH]3)ccc2NC(CC(=O)O)C1=O (stereo not given) | 1100 | > 50000
3 | CN1Cc2cc(C(=O)Nc3nc4ccccc4[nH]3)ccc2NC(CC(=O)O)C1=O (stereo not given) | 1150 | > 50000
4 | CN1Cc2cc(C(=O)N3CCN(c4ccncc4)CC3)ccc2NC(CC(=O)O)C1=O (stereo not given) | 1000 | 8
5 | CN1Cc2cc(C(=O)N3CCN(c4ccccc4)CC3)ccc2NC(CC(=O)O)C1=O (stereo not given) |  | > 100000

Second part, the compound after the results:

Row | Ki (Integrin alpha-V/beta-3) [nM] | Ki [1] [nM] | SMILES
6 | 10 | 42000 | CC(=O)C[C@@H]1NC(=O)[C@@H](Cc2ccccc2)NC(=O)[C@H](C(C)C)NC(=O)[C@H](CCCN=C(N)N)NC(=O)CNC1=O
7 | 510 | 4500 | N=C(N)c1cccc(NC(=O)c2ccc3c(c2)CN(CCc2ccccc2)C(=O)C(CC(=O)O)N3)c1 (stereo not given)
8 | 50 |  | CN(C(=O)c1ccccc1)[C@@H](CCCNC(=N)N)C(=O)NCC1=CC(CC(=O)O)C(=O)N(c2ccccc2)CC1 (stereo not given in full)
9 | 15 | 52000 | CN1Cc2cc(C(=O)NCc3nc4ccccc4[nH]3)ccc2N[C@@H](CC(=O)O)C1=O
10 | 24 | 30000 | CN1Cc2cc(C(=O)NCc3nc4ccccc4[nH]3)ccc2NC(CC(=O)O)C1=O (stereo not given)
11 | 10 | 75000 | N/C1=N/CCC[C@H](N)C(=O)NCC(=O)N[C@@H](CC(=O)O)C(=O)N[C@@H](CO)C(=O)N[C@@H](Cc2ccccc2)C(=O)NCC(=O)N1 (H-RGDSFG; lactam 1-C)
12 | 3.5 |  | CN1C(=O)c2ccccc2SSc2ccccc2NC(=O)[C@H](CC(=O)O)NC(=O)CNC(=O)[C@@H]1CCCN=C(N)N [SKF-107260]
